{"source": "paper PMC7114156", "about": "(Antiviral Research, 2009)", "key": {"[1]": {"test_system": "W12 cells", "experiment": "Apoptosis assay", "assay_type": "cell-based, human", "details": "W12, 40 h exposure", "outline": "(§1)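 Apoptosis read as cytoplasmic histone-associated DNA fragments with a Cell Death Detection ELISA kit. Exposure was 20 h for IM9 and MT4 and 40 h for W12 and U937. A405 was read kinetically at 30 °C, and the rate per hour came from linear regression of the linear portion. A Fas-activating antibody was the positive control.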"}, "[2]": {"test_system": "adenovirus type 5", "experiment": "Adenovirus assay: adenovirus-5 replication in HFF cells, viral DNA by qPCR", "assay_type": "cell-based", "details": "read-out: EC50, adenovirus replication; data not shown"}, "[3]": {"test_system": "IM9 cells", "experiment": "Apoptosis assay", "assay_type": "cell-based, human", "details": "IM9, 20 h exposure", "outline": "as §1"}, "[4]": {"test_system": "MT4 cells", "experiment": "Apoptosis assay", "assay_type": "cell-based, human", "details": "MT4, 20 h exposure", "outline": "as §1"}, "[5]": {"test_system": "W12-20850 cells", "experiment": "Growth of W12-20850 cells, MTS", "assay_type": "cell-based, human", "details": "read-out: EC50, inhibition of growth of W12 cells; data not shown", "outline": "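For the time course, test compound was added at time zero to cells growing in 96-well plates. Growth was followed as rate of MTS reduction over 3 days from day zero, with untreated controls alongside.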"}, "[6]": {"test_system": "U937 cells", "experiment": "Apoptosis assay", "assay_type": "cell-based, human", "details": "U937, 40 h exposure", "outline": "as §1"}, "[7]": {"test_system": "episomal HPV-16 DNA", "experiment": "Hybrid capture assay for HPV16 DNA in W12-20850 cells", "assay_type": "cell-based", "details": "read-out: EC50, reduction of HPV DNA; W12 cells; data not shown", "outline": "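W12-20850 cells seeded at 7.5 × 10^3/well onto compound (100 to 0.001 μM), 4 days at 37 °C, 5% CO2. MTS growth read, then same cells lysed in 0.2N NaOH/1% Igepal. Episomal HPV-16 DNA measured by hybrid capture: 90 °C 6.5 min, 42 °C overnight, anti-digoxigenin HRP, chemiluminescence. HPV DNA/MTS ratio expressed as % of untreated control. Fit to modified Hill equation.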"}, "[8]": {"test_system": "IM9 cells", "experiment": "Growth of IM9 cell line", "assay_type": "cell-based, human", "details": "read-out: EC50, growth of IM9 cells; data not shown"}, "[9]": {"test_system": "MT4 cells", "experiment": "Growth of MT4 cell line", "assay_type": "cell-based, human", "details": "read-out: EC50, growth of MT4 cells; data not shown"}}, "data": [{"smiles": "O=C(N[C@H]1CCCc2c1[nH]c1ccc(Cl)cc21)c1ccccn1", "note": "[GSK984]", "values": [{"measurement": "Apoptosis", "setting": "[1]", "value": "did not induce apoptosis"}, {"measurement": "EC50", "setting": "[2]", "value": "> 10", "unit": "µM"}, {"measurement": "Apoptosis", "setting": "[3]", "value": "did not induce apoptosis"}, {"measurement": "Apoptosis", "setting": "[4]", "value": "did not induce apoptosis"}, {"measurement": "EC50", "setting": "[5]", "value": "17 ± 3.6", "unit": "µM"}, {"measurement": "Apoptosis", "setting": "[6]", "value": "did not induce apoptosis"}, {"measurement": "EC50", "setting": "[7]", "value": "6.9 ± 0.68", "unit": "µM"}, {"measurement": "EC50", "setting": "[8]", "value": 13, "unit": "µM"}, {"measurement": "EC50", "setting": "[9]", "value": 35, "unit": "µM"}]}]}
